Reference: ChEMBL document CHEMBL1130063, “Design and synthesis of potent antitumor 5,4'-diaminoflavone derivatives based on metabolic considerations” (J Med Chem, 1997)

Key:
MCF7 [1] = assay: Growth-Inhibitory activity against MCF-7 Cells in the absence of S-9 Mix; format: functional, cell-based, Homo sapiens
Summary of the method: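 MCF-7 cells were exposed to compound for 6 days in medium without S-9 mix, and cells were counted with a microcell counter.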

MCF7 [2] = assay: Growth-Inhibitory activity against MCF-7 Cells in the presence of S-9 Mix; format: functional, cell-based; conditions: Homo sapiens
Summary of the method: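 MCF-7 cells were exposed to compound for 6 days and counted with a microcell counter. S-9 mix was in the medium at 0.125% of a 30% S-9 mix solution. That solution was made from rat liver S-9, glucose 6-phosphate, β-NADPH, 20 mM HEPES, 50 mM MgCl2, 330 mM KCl and water.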

SK-BR-3 = assay: In vitro Growth Inhibitory activity against SK-BR-3 Human breast cancer cell line; format: functional, cell-based
Summary of the method: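 SK-BR-3 was seeded at 1 × 10^4 cells/well in McCoy's 5a with 10% FBS, treated for 6 days, and counted with a microcell counter.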

PSN1 = assay: In vitro Growth Inhibitory activity against PSN-1 Human pancreas cancer cell line; format: functional, cell-based
Summary of the method: (§1)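 Cells were grown in RPMI 1640 with 10% FBS. Seeding per well was 3 × 10^3 for T-47D and OVCAR-3, and 1.5 × 10^3 for MKN-28 and PSN-1. Compound exposure lasted 6 days, and cells were counted with a microcell counter.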

A-431 = assay: In vitro Growth Inhibitory activity against A431 Human vulva cancer cell line; format: functional, cell-based
Summary of the method: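 A431 was seeded at 1.5 × 10^3 cells/well in Dulbecco's modified Eagle's medium with FBS, treated for 6 days, and counted with a microcell counter.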

MDA-MB-453 = assay: In vitro Growth Inhibitory activity against MD-453 Human breast cancer cell line; format: functional, cell-based
Summary of the method: (§2)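 Each cell line was treated for 6 days, and growth was read by counting cells with a microcell counter.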

OVCAR-3 = assay: In vitro Growth Inhibitory activity against OVCAR-3 Human ovarian cancer cell line; format: functional, cell-based; summary of the method: as §1
ACHN = assay: In vitro Growth Inhibitory activity against ACHN Human kidney cancer cell line; format: functional, cell-based
Summary of the method: (§3)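 Cells were grown with 10% FBS. Seeding per well was 3 × 10^3 for Ishikawa, 5 × 10^3 for Hep-G2, 2.5 × 10^3 for WiDr and 1.5 × 10^3 for ACHN. Exposure lasted 6 days, followed by microcell-counter cell counts.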

WiDr = assay: In vitro Growth Inhibitory activity against WiDr Human colon cancer cell line; format: functional, cell-based; summary of the method: as §3
A2780 = assay: In vitro Growth Inhibitory activity against A2780 Human ovarian cancer cell line; format: functional, cell-based
Summary of the method: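 A2780 was seeded at 1 × 10^3 cells/well in RPMI 1640 with 5% FBS, exposed to compound for 6 days, and counted with a microcell counter.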

Ishikawa = assay: In vitro Growth Inhibitory activity against Ishikawa Human endometrial cancer cell line; format: functional, cell-based; summary of the method: as §3
T47D = assay: In vitro Growth Inhibitory activity against T-47D Human breast cancer cell line; format: functional, cell-based; summary of the method: as §1
MKN-28 = assay: In vitro Growth Inhibitory activity against MKN Human stomach cancer cell line; format: functional, cell-based; summary of the method: as §1
MCF7 [3] = assay: In vitro Growth Inhibitory activity against MCF-7 Human breast cancer cell line; format: functional, cell-based; summary of the method: as §2
HepG2 = assay: In vitro Growth Inhibitory activity against HepG2 Human liver cancer cell line; format: functional, cell-based; summary of the method: as §3

| SMILES | IC50 (MCF7 [1]; Homo sapiens, MCF7) [nM] | IC50 (MCF7 [2]) [nM] | other results |
| --- | --- | --- | --- |
| Nc1ccc(-c2cc(=O)c3c(N)ccc(O)c3o2)cc1 | 5300 | 16000 |  |
| Nc1ccc(-c2cc(=O)c3c(N)c(F)cc(F)c3o2)cc1 | 6 | 46 |  |
| Cc1ccc(N)c2c(=O)cc(-c3ccc(N)c(F)c3)oc12 | 15 | 180 |  |
| Nc1ccc(-c2cc(=O)c3c(N)c(F)cc(F)c3o2)cc1F | 1.2 | 25 | IC50 (SK-BR-3): 2.5 nM; IC50 (PSN1): > 1000 nM; IC50 (A-431): > 1000 nM; IC50 (MDA-MB-453): > 1000 nM; IC50 (OVCAR-3): 14 nM; IC50 (ACHN): > 1000 nM; IC50 (WiDr): > 1000 nM; IC50 (A2780): 1.3 nM; IC50 (Ishikawa): 13 nM; IC50 (T47D): 31 nM; IC50 (MKN-28): > 1000 nM; IC50 (MCF7 [3]): 1.2 nM; IC50 (HepG2): 2.8 nM |
| Nc1ccc(-c2cc(=O)c3c(N)c(Cl)ccc3o2)cc1 | 3.9 | > 10000 |  |
| Cc1cc(C)c2oc(-c3ccc(N)c(F)c3)cc(=O)c2c1N | 36 | 110 |  |
| Nc1ccc(-c2cc(=O)c3c(N)c(F)ccc3o2)cc1 | 4.4 | 130 |  |
| Nc1ccc(-c2cc(=O)c3c(N)c(Br)cc(Br)c3o2)cc1 | 6300 |  |  |
| COc1ccc(N)c2c(=O)cc(-c3ccc(N)cc3)oc12 | 21000 |  | IC50 (MCF7 [1]; mcf7): 19000 nM |
| Nc1ccc(-c2cc(=O)c3c(N)cccc3o2)cc1 | 7.3 | 210 |  |
| Nc1ccc(-c2cc(=O)c3c(N)c(Cl)cc(Cl)c3o2)cc1 | 53 | 610 |  |
| Nc1ccc(-c2cc(=O)c3c(N)ccc(Cl)c3o2)cc1 | 9.8 | 250 |  |
| Nc1ccc(-c2cc(=O)c3c(N)ccc(F)c3o2)cc1 | 6.9 | 170 |  |
| Nc1c(F)cc(-c2cc(=O)c3c(N)c(F)cc(F)c3o2)cc1F | 4 | 89 |  |
